Assay results from ChEMBL document CHEMBL1144562, “Synthesis of a new class of 2-anilino substituted nicotinyl arylsulfonylhydrazides as potential anticancer and antibacterial agents” (2007).
≈ marks a conversion by molar mass, not a printed value.

What was measured:
TK-10 = assay: Antitumor activity against TK10 cells; type: functional; conditions: Homo sapiens
Outline: (§1)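 Tested in the NCI 60-human-tumour-cell-line panel at five concentrations, in 10-fold dilutions from 10^-4 to 10^-8 M. Three parameters were taken from the dose-response data, each as log10 of the molar concentration: GI50 (50% net growth inhibition), TGI (total growth inhibition) and LC50 (50% net cell death).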

[1] = Antitumor activity against NCI-H322 cells; type: functional; conditions: Homo sapiens
SK-OV-3 = assay: Antitumor activity against SKOV3 cells; type: functional; conditions: Homo sapiens; outline: as §1
DU-145 = assay: Antitumor activity against DU145 cells; type: functional; conditions: Homo sapiens
A549 = assay: Antitumor activity against A549 cells; type: functional; conditions: Homo sapiens
HOP-62 = assay: Antitumor activity against HOP62 cells; type: functional; conditions: Homo sapiens
NCI-H460 = assay: Antitumor activity against NCI-H460 cells; type: functional; conditions: Homo sapiens
BT-549 = assay: Antitumor activity against BT549 cells; type: functional; conditions: Homo sapiens
HCT-15 = assay: Antitumor activity against HCT15 cells; type: functional; conditions: Homo sapiens
SK-MEL-5 = assay: Antitumor activity against SK-MEL-5 cells; type: functional; conditions: Homo sapiens; outline: as §1
Bacillus subtilis = assay: Antibacterial activity against Bacillus subtilis MTCC 441 after 18 hrs; type: functional; conditions: MTCC 441, 18 h
Outline: (§2)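 Disc diffusion (Kirby–Bauer) on Mueller-Hinton agar inoculated with fresh bacteria at 1-5 × 10^4 cfu mL-1. Compounds were dissolved in DMF at a range of concentrations, and discs were placed in triplicate. Plates were incubated at 30 °C for 18 h. MIC was taken as the lowest concentration giving no visible bacterial growth on the plate.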

[2] = Antitumor activity against HL60 (TB) cells; type: functional, HL-60(TB); conditions: Homo sapiens, HL-60
Outline: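 NCI 60-cell-line in vitro screen (leukaemia subpanel). Compound tested at five 10-fold dilutions from 10^-4 to 10^-8 M. Dose-response parameters: GI50 (concentration giving 50% net growth inhibition), TGI (total growth inhibition) and LC50 (50% net cell death), each reported as log10 of molar concentration.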

[3] = Antitumor activity against LOX IMV1 cells; type: functional; conditions: Homo sapiens
SNB-75 = assay: Antitumor activity against SNB75 cells; type: functional; conditions: Homo sapiens; outline: as §1
CCRF-CEM = assay: Antitumor activity against CCRF-CEM cells; type: functional; conditions: Homo sapiens
[4] = system: Staphylococcus epidermidis; assay: Antibacterial activity against Staphylococcus epidermidis MTCC 435 after 18 hrs; type: functional; conditions: MTCC 435, 18 h; outline: as §2
UACC-257 = assay: Antitumor activity against UACC257 cells; type: functional; conditions: Homo sapiens; outline: as §1
K562 = assay: Antitumor activity against K562 cells; type: functional; conditions: Homo sapiens
T47D = assay: Antitumor activity against T47D cells; type: functional; conditions: Homo sapiens; outline: as §1
HCC 2998 = assay: Antitumor activity against HCC2998 cells; type: functional; conditions: Homo sapiens
M14 = assay: Antitumor activity against M14 cells; type: functional; conditions: Homo sapiens
Escherichia coli = assay: Antibacterial activity against Escherichia coli MTCC 448 after 18 hrs; type: functional; conditions: MTCC 448, 18 h; outline: as §2
KM12 = assay: Antitumor activity against KM12 cells; type: functional; conditions: Homo sapiens
MOLT-4 = assay: Antitumor activity against MOLT4 cells; type: functional; conditions: Homo sapiens
CAKI-1 = assay: Antitumor activity against CAKI1 cells; type: functional; conditions: Homo sapiens
NCI-H226 = assay: Antitumor activity against NCI-H226 cells; type: functional; conditions: Homo sapiens
EKVX = assay: Antitumor activity against EKVX cells; type: functional; conditions: Homo sapiens
U-251 = assay: Antitumor activity against U251 cells; type: functional; conditions: Homo sapiens; outline: as §1
HOP-92 = assay: Antitumor activity against HOP92 cells; type: functional; conditions: Homo sapiens
SNB-19 = assay: Antitumor activity against SNB19 cells; type: functional; conditions: Homo sapiens; outline: as §1
Hs-578T = assay: Antitumor activity against HS578T cells; type: functional; conditions: Homo sapiens
SR = assay: Antitumor activity against SR cells; type: functional; conditions: Homo sapiens; outline: as §1
SF-295 = assay: Antitumor activity against SF295 cells; type: functional; conditions: Homo sapiens
MDA-MB-435 = assay: Antitumor activity against MDA-MB-435 cells; type: functional; conditions: Homo sapiens
SW-620 = assay: Antitumor activity against SW620 cells; type: functional; conditions: Homo sapiens; outline: as §1
HT-29 = assay: Antitumor activity against HT29 cells; type: functional; conditions: Homo sapiens
OVCAR-3 = assay: Antitumor activity against OVCAR-3 cells; type: functional; conditions: Homo sapiens
SK-MEL-28 = assay: Antitumor activity against SK-MEL-28 cells; type: functional; conditions: Homo sapiens
MCF7 = assay: Antitumor activity against MCF7 cells; type: functional; conditions: Homo sapiens
RXF 393 = assay: Antitumor activity against RXF393 cells; type: functional; conditions: Homo sapiens
[5] = read-out: Log LC50 (the source's name) (converted)

O=C(NNS(=O)(=O)c1ccc(Cl)cc1Cl)c1cccnc1Nc1ccc(Cl)cc1
GI50 (TK-10): 28.8 µM
LC50 (TK-10): > 100 µM
TGI (TK-10; read-out: Log TGI (converted)): 85.1 µM
GI50 [1]: 14.8 µM
CC50 [1, 5]: > 100 µM
TGI ([1]; read-out: Log TGI (converted)): 40.7 µM
GI50 (SK-OV-3): 17 µM
CC50 (SK-OV-3; [5]): > 100 µM
TGI (SK-OV-3; read-out: Log TGI (converted)): 52.5 µM
GI50 (DU-145): 41.7 µM
LC50 (DU-145): > 100 µM
TGI (DU-145; read-out: Log TGI (converted)): > 100 µM
GI50 (A549): 24.5 µM
LC50 (A549): > 100 µM
TGI (A549; read-out: Log TGI (converted)): 70.8 µM
GI50 (HOP-62): 16.6 µM
CC50 (HOP-62; [5]): 85.1 µM
TGI (HOP-62; read-out: Log TGI (converted)): 38 µM
GI50 (NCI-H460): 35.5 µM
LC50 (NCI-H460): > 100 µM
TGI (NCI-H460; read-out: Log TGI (converted)): 100 µM
GI50 (BT-549): 16.6 µM
LC50 (BT-549): 72.4 µM
TGI (BT-549; read-out: Log TGI (converted)): 34.7 µM
GI50 (HCT-15): 33.1 µM
LC50 (HCT-15): 100 µM
TGI (HCT-15; read-out: Log TGI (converted)): > 100 µM
GI50 (SK-MEL-5): 14.1 µM
LC50 (SK-MEL-5): 61.7 µM
TGI (SK-MEL-5; read-out: Log TGI (converted)): 29.5 µM
MIC (Bacillus subtilis): 15 µg/mL (≈ 31.8 µM)
GI50 [2]: 24 µM
LC50 [2]: 83.2 µM
TGI ([2]; read-out: Log TGI (converted)): 44.7 µM
GI50 [3]: 20.9 µM
LC50 [3]: > 100 µM
TGI ([3]; read-out: Log TGI (converted)): 46.8 µM
GI50 (SNB-75): 22.4 µM
CC50 (SNB-75; [5]): > 100 µM
TGI (SNB-75; read-out: Log TGI (converted)): 85.1 µM
LC50 (CCRF-CEM): > 100 µM
GI50 (CCRF-CEM; read-out: GI50): 6.62 µM
TGI (CCRF-CEM; read-out: Log TGI (converted)): > 100 µM
GI50 (CCRF-CEM; read-out: pGI50 (converted)): 6.61 µM
MIC [4]: 17 µg/mL (≈ 36 µM)
GI50 (UACC-257): 22.9 µM
LC50 (UACC-257): > 100 µM
TGI (UACC-257; read-out: Log TGI (converted)): 60.3 µM
GI50 (K562): 12.9 µM
LC50 (K562): 50.1 µM
TGI (K562; read-out: Log TGI (converted)): 25.7 µM
GI50 (T47D): 10.7 µM
CC50 (T47D; [5]): > 100 µM
TGI (T47D; read-out: Log TGI (converted)): 51.3 µM
GI50 (HCC 2998): 13.5 µM
LC50 (HCC 2998): 61.7 µM
TGI (HCC 2998; read-out: Log TGI (converted)): 28.8 µM
GI50 (M14): 19.1 µM
LC50 (M14): 79.4 µM
TGI (M14; read-out: Log TGI (converted)): 38.9 µM
MIC (Escherichia coli): 20 µg/mL (≈ 42.4 µM)
GI50 (KM12): 13.8 µM
CC50 (KM12; [5]): 58.9 µM
TGI (KM12; read-out: Log TGI (converted)): 28.8 µM
GI50 (MOLT-4): 19.5 µM
LC50 (MOLT-4): > 100 µM
TGI (MOLT-4; read-out: Log TGI (converted)): 57.5 µM
GI50 (CAKI-1): 20 µM
LC50 (CAKI-1): > 100 µM
TGI (CAKI-1; read-out: Log TGI (converted)): 58.9 µM
GI50 (NCI-H226): 24 µM
CC50 (NCI-H226; [5]): > 100 µM
TGI (NCI-H226; read-out: Log TGI (converted)): 58.9 µM
GI50 (EKVX): 26.3 µM
LC50 (EKVX): > 100 µM
TGI (EKVX; read-out: Log TGI (converted)): > 100 µM
GI50 (U-251): 34.7 µM
LC50 (U-251): > 100 µM
TGI (U-251; read-out: Log TGI (converted)): 100 µM
GI50 (HOP-92): 14.8 µM
CC50 (HOP-92; [5]): > 100 µM
TGI (HOP-92; read-out: Log TGI (converted)): 40.7 µM
GI50 (SNB-19): 26.9 µM
CC50 (SNB-19; [5]): > 100 µM
TGI (SNB-19; read-out: Log TGI (converted)): 100 µM
GI50 (Hs-578T): 17.8 µM
CC50 (Hs-578T; [5]): 97.7 µM
TGI (Hs-578T; read-out: Log TGI (converted)): 41.7 µM
GI50 (SR): 14.8 µM
LC50 (SR): 97.7 µM
TGI (SR; read-out: Log TGI (converted)): 38 µM
GI50 (SF-295): 30.2 µM
CC50 (SF-295; [5]): > 100 µM
TGI (SF-295; read-out: Log TGI (converted)): 77.6 µM
GI50 (MDA-MB-435): 27.5 µM
LC50 (MDA-MB-435): > 100 µM
TGI (MDA-MB-435; read-out: Log TGI (converted)): 81.3 µM
GI50 (SW-620): 28.2 µM
CC50 (SW-620; [5]): > 100 µM
TGI (SW-620; read-out: Log TGI (converted)): > 100 µM
GI50 (HT-29): 22.9 µM
LC50 (HT-29): > 100 µM
TGI (HT-29; read-out: Log TGI (converted)): 53.7 µM
GI50 (OVCAR-3): 20.4 µM
CC50 (OVCAR-3; [5]): > 100 µM
TGI (OVCAR-3; read-out: Log TGI (converted)): > 100 µM
GI50 (SK-MEL-28): 35.5 µM
LC50 (SK-MEL-28): > 100 µM
TGI (SK-MEL-28; read-out: Log TGI (converted)): > 100 µM
GI50 (MCF7): 35.5 µM
LC50 (MCF7): > 100 µM
TGI (MCF7; read-out: Log TGI (converted)): > 100 µM
GI50 (RXF 393): 17 µM
LC50 (RXF 393): > 100 µM
TGI (RXF 393; read-out: Log TGI (converted)): 43.7 µM
